CSN inh: CSN deneddylation inhibition; Q92905; Purified CSN, SCF-Nedd8-OG deneddylation, fluorescence polarization; inhibition, % at 12.5 µM; 0.38% of 360,000 active; AID 651999;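 active = pattern-corrected inhibition above about 35%, with an unprinted fluorescence ratio check between 0.5 and 1.5, limit read from the data, passing the limit was not always enough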;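 note: 0% = enzyme with substrate and 100% = substrate without enzyme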
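test system = HEK293T-derived human Csn5 enzyme | amount = 0.24 nM Csn5 enzyme, final concentration | medium = Tris/NaCl/DTT buffer, pH 7.5 | schedule = 90 min reaction at room temperature | signal = FP | evaluation = inhibition of Csn5 cleavage, % | compound dosing = single dose of 12.5 µM compound with 0.25% DMSO | probe or stimulus = 10 nM SCFSkp2-Nedd8OG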
Rpn11 inh: inhibitors of human proteasome Rpn11. calls only at 20 µM. human 26S proteasome, Ub4-pepOG fluorescence polarization; 20S core pre-blocked with epoxomicin. 0.59% of 360,000 active;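 active = inhibition at 20 µM, scaled to each plate's controls, above about 33%, limit read from the data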
CRFBP-R2 agonist: CRF-BP/CRF-R2 complex agonism. AID 588473. 0.46% of 350,000 active. HEK293 CRF-R2/CRF-BP, calcium dye fluorescence (FLIPR); percent of saturating CRF peptide response. activation, % at 13.2 µM;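 active = activation of at least 50%, plus an integration ratio under a set limit after plate pattern correction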;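 note: plate controls were neutral control wells without compound for no effect and CRF at EC100 for full effect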
TPT1 inh: C. albicans TPT1 enzyme inhibition; recombinant caTPT1, FP RNA substrate dephosphorylation; inhibition, % at 5 µM; 0.81% of 300,000 active;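 active = inhibition above the mean of all tested compounds plus 3 SD, set per screening campaign, cut at about 24% in these data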;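 note: plate controls were DMSO alone for no effect and ferristatin control at 100 nM for full effect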
HNF4A DNA FP: change in binding of human HNF4 alpha to DNA; HNF4a-FITC DNA binding, fluorescence polarization, 1 h; 0.3% of 360,000 active; P41235; activity change, % at 10 µM; in the data active = activity change above about 30%, passing the limit was not always enough
Target sequence (P41235 whole entry, looked up): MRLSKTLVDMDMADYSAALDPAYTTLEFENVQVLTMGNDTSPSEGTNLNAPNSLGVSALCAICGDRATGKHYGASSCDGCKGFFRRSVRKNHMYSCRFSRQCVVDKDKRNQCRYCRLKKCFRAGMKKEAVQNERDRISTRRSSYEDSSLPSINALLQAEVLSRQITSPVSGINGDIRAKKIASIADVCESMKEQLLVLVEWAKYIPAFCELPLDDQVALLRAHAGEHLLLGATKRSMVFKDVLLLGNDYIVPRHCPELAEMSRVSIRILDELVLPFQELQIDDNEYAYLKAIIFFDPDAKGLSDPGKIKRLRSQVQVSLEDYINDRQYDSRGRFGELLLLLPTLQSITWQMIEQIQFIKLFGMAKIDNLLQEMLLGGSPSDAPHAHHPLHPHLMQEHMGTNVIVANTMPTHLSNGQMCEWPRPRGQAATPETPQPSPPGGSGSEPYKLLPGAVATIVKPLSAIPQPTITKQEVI
CRFBP-R2 block: antagonists of CRF-binding protein/CRF-R2 receptor complex; HEK293 CRF-R2/CRF-BP, CRF-induced calcium fluorescence; inhibition, % at 11.8 µM; 0.59% of 350,000 active; AID 588475;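 active = inhibition of the ligand-induced calcium signal above about 50% at the single tested concentration, limit read from the data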
Rpn11 inh conf: Rpn11 inhibition confirmation, single concentration | shares compounds with Rpn11 inh | purified human 26S proteasome, Ub4-pepOG fluorescence polarization; proteasome pretreated with epoxomicin | inhibition, % at 20 µM | 29% of 1,900 active | AID 602318
MMP-2 counter: MMP-2 (human) inhibition counter-screen; shares compounds with Rpn11 inh; recombinant MMP-2, FRET peptide cleavage fluorescence; inhibition, % at 20 µM; 4% of 1,900 active; AID 602330;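 note: human MMP-2 activated beforehand with APMA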
Thrombin FP: blocks bovine thrombin, flagging nonselective RPN11 hits; shares compounds with Rpn11 inh; bovine thrombin cleavage of Ub4-pepOG, fluorescence polarization; inhibition, % at 20 µM; 13% of 1,900 active;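 active = mean inhibition at least 40% at 20 µM, or signal 3 deviations below plate average, so some actives read negative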;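 note: plate controls were thrombin with DMSO for no effect and buffer wells lacking thrombin for full effect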
* = called active by the depositor; i = inactive; . = no result given; + = active, no number. Hits are enriched below; roughly 2.3% of the tested compounds scored in any of these assays. Cut-off read from the data, not from the text of the source, unless noted: active = inhibition above about 40%; inactive = the rest.

SMILES	CSN inh	Rpn11 inh	CRFBP-R2 agonist	TPT1 inh	HNF4A DNA FP	CRFBP-R2 block	Rpn11 inh conf	MMP-2 counter	Thrombin FP
Cc1cccc(OCC(=O)NC(Cc2c[nH]c3ccccc23)C(=O)O)c1C (stereo unspecified)	-5	i	-2	3	2	-9	.	.	.
CC1=Nc2ccc(C)cc2/C1=C/c1c(N)n2oc(C)cc2nc1=O	18	+	4	16	19	-5	59*	-25	32
Cc1cccc(C)c1NC(=O)c1nc(S(=O)(=O)Cc2ccccc2)ncc1Cl	0	i	-1	-5	-4	-7	.	.	.
Cc1cc(N2CCCC2)ccc1/C=N/n1cnnc1	28	+	0	3	21	9	-23	-59	-12
NC(=O)C1=C[C@@H](C2CCCCC2)C[C@@H](OCCCCO)O1	2	i	-2	1	2	-5	.	.	.
CCOC(=O)Cc1nnc(NC(=O)C(CC)Sc2nc(C)cc(C)n2)s1 (stereo unspecified)	0	i	10	1	0	-10	.	.	.
Cc1ccc(C(=O)COC(=O)c2cc(=O)[nH]c3ccccc23)cc1C	20	+	0	-6	-2	-19	59*	13	4
COc1ccc(/C=C2\SC(=S)N(CC(=O)Nc3nnc(C)s3)C2=O)cc1	2	+	-2	-3	-1	-45	3	-8	-5
CCOc1ccc(NC(=O)/C=C/c2ccc(OC)cc2)c([N+](=O)[O-])c1	16	+	1	7	24	-9	-16	-26	-20
O=C(COC(=O)C1CC1)Nc1ccc2[nH]c(=O)[nH]c2c1	2	i	0	-2	5	-4	.	.	.
COc1ccccc1OCC(=O)/C=C1/N(C)c2ccccc2C1(C)C	2	i	-1	10	1	8	.	.	.
CN(C)c1ccc(N=Cc2nc(-c3ccccc3)oc2OC(=O)c2ccccc2)cc1	-4	+	6	6	2	-28	49*	0	+
CCOC(=O)c1c(NC(=O)C2=C(C)NC(=S)NC2c2ccc(F)cc2F)sc(C)c1C (stereo unspecified)	-12	+	0	-1	-1	-27	-14	11	-20
CCn1nc(NC(=O)c2ccccn2)c2cc3cccc(C)c3nc21	2	+	-2	-2	4	21	4	-25	15
COCCN(C/C=C/c1ccccc1)C/C=C/c1ccccc1	-5	i	-3	0	-2	8	.	.	.
CC(C)(C)c1cc(C(F)(F)F)c(C#N)c(=O)[nH]1	-4	+	0	0	-1	24	5	-22	4
CCCc1nnc(NC(=O)CCC(=O)N2CCN(Cc3ccc(OC)c(F)c3)CC2)s1	-3	i	1	-5	-2	6	.	.	.
COc1ccc(N2C(=O)CCC(C(=O)Nc3cccc(C)n3)C2c2ccc(OC)c(OC)c2)cc1 (stereo unspecified)	7	+	3	-3	-4	14	-11	-36	-8
COc1cc(/C=C2\SC(=S)N(CC(=O)Nc3ccccn3)C2=O)cc(OC)c1OC	12	+	4	13	11	-254	38	-5	25
Cc1ccc(NC(=O)COC(=O)COc2ccc3ccc(=O)oc3c2)cc1[N+](=O)[O-]	0	i	0	.	2	10	.	.	.
COc1ccc(CCNc2ccc(C(CC(N)=O)NC(=O)Cc3ccc(Br)cc3)cc2[N+](=O)[O-])cc1 (stereo unspecified)	4	+	2	20	20	-1	16	-21	-20
Nn1cnnc1N/N=C/c1ccccc1C(F)(F)F	0	i	-1	-5	3	6	.	.	.
COC(=O)CNC(=O)C1CCN(C(=O)OCc2ccccc2)CC1	1	i	-1	1	-2	-3	.	.	.
N#Cc1c(C(F)(F)F)cc(-c2ccc(Cl)c(Cl)c2)nc1SCCN1CCOCC1	5	+	16	3	4	-134	17	-17	38
CSc1nc(N)nc(SCC(=O)CC(=O)OC(C)C)c1C#N	9	+	2	-1	3	1	-3	-22	-17
SMILES	CSN inh	Rpn11 inh	CRFBP-R2 agonist	TPT1 inh	HNF4A DNA FP	CRFBP-R2 block	Rpn11 inh conf	MMP-2 counter	Thrombin FP
CC(=O)Oc1ccc(C#C/C=C2\c3ccccc3C(=O)N2c2ccccc2)cc1	6	+	-2	.	27	3	51*	-1	-87
C=CCNC(=O)c1cccc2c1C(=O)c1ccc(N3CCOCC3)cc1S2(=O)=O	17	+	4	.	27	98*	30	-21	13
O=C(O)c1cccc(S(=O)(=O)Nc2cccc3ccccc23)c1	1	i	1	0	-3	-6	.	.	.
CCOC(=O)c1c(NC(=S)Nc2ccccc2)sc2c1CCCCC2	1	i	0	1	2	-14	.	.	.
CC[C@H](C)/C=C(C)/C=C/c1cc2c(cn1)C(=O)[C@@](C)(OC(C)=O)C(O)=C2Cl	5	i	.	.	-9	.	.	.	.
CN(C)S(=O)(=O)Nc1cccc(Br)c1	2	i	-2	2	5	3	.	.	.
COC(=O)c1c(NC(=O)c2ccc(S(=O)(=O)N3CC(C)OC(C)C3)cc2)sc2c1CCN(C)C2 (stereo unspecified)	94	+	1	.	2	12	93*	-50	35
Cc1ccc(NC(=O)C2CCN(S(=O)(=O)c3ccc4c(c3)NC(=O)C(C)S4)CC2)cc1Cl (stereo unspecified)	0	+	3	8	5	-17	44*	1	35
CC1CCCN(CC(O)COCc2ccc3c(c2)OCO3)C1 (stereo unspecified)	-9	i	4	2	1	-3	.	.	.
Cc1nc(SCc2nc3ccccc3[nH]2)c2oc3cc(Br)ccc3c2n1	23	+	9	.	15	-12	45*	5	43*
CCCNC(=O)COc1ncnc2sc(C)c(C)c12	-4	i	-1	-3	1	-2	.	.	.
Cc1cc(NS(=O)(=O)c2ccc(Nc3nc(-c4sc(N)nc4C)cs3)cc2)no1	73*	+	1	14	3	5	24	28	-11
COC(=O)c1ccc(Oc2nc(C(N)=O)cc(-c3ccccc3)n2)cc1	24	+	0	0	7	-35	35	1	-6
